# Measured values published in ChEMBL document CHEMBL1811853, “Design and evaluation of 3-aminopyrazolopyridinone kinase inhibitors inspired by the natural product indirubin” (Bioorg Med Chem, 2011).
# Test: Aqueous solubility of the compound by HPLC analysis
# Type: physicochemical
# Conditions: water
# Summary of the method: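 Solubility determined by HPLC measurement of the concentration in saturated aqueous solutions of the compounds.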
row,SMILES,solubility
1,Nc1n[nH]c2cc(C3CCNCC3)[nH]c(=O)c12,2340 µg/mL
2,Cn1nc(N)c2c(=O)[nH]c(C3CCNCC3)cc21,> 15000 µg/mL
3,Nc1c2c(=O)[nH]c(C3CCNCC3)cc2nn1-c1ccccc1,1430 µg/mL

# The next lines start with the values.
row,solubility,SMILES
1,< 1 µg/mL,O=C1Nc2ccccc2/C1=C1/Nc2ccccc2C1=O [INDIRUBIN]
2,24 µg/mL,Nc1n[nH]c2cc(-c3ccccc3)[nH]c(=O)c12
3,2 µg/mL,Cc1[nH]c(=O)c2c(N)nn(C)c2c1-c1ccccc1
